Compounds with a hit are over-represented: about 1.3% of the library has one in this group of screens.
TDP2 absorb – TDP2 (human) inhibition, absorbance primary screen | AID 720702 | O95551 | 370,000 tested, 0.34% active | recombinant TDP2, T5PNP hydrolysis, p-nitrophenol absorbance 415 nm | inhibition, % at 12.8 µM;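 active = inhibition above the mean of all tested compounds plus 3 SD, set per campaign, cut at about 25% in these data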;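 also: 0% = DMSO with enzyme and 100% = buffer with substrate but no TDP2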
Target sequence (O95551 whole entry, looked up): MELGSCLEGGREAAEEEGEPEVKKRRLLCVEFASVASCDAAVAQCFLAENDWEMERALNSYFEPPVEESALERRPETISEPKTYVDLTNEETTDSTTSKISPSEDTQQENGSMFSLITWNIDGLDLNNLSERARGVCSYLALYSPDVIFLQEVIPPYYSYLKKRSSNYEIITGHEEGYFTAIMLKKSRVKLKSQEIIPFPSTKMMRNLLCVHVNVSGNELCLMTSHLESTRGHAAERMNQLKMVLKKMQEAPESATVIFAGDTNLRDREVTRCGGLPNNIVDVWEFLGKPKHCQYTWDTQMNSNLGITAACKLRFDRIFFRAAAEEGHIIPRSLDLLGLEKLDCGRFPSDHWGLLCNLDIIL
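test system = human TDP2 enzyme | input = TDP2 enzyme at 120 nM final | medium = 50 mM Tris-HCl pH 7.5 with Mg2+, KCl, DTT, BSA | also added = T5PNP substrate, 5 mM | times = 2 h at 37 °C | technique = epi absorbance | benchmarks = high control without enzyme, low control DMSO plus TDP2 | replication = each compound tested once, singlicate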
NSD2 HMT inh – inhibitors of human histone methyltransferase NSD2; AID 743445; inhibition, % at 12.5 µM; O96028; 310,000 tested, 0.54% active; NSD2 peptide methylation, AlphaScreen, 120 min; in the data active = inhibition above about 50%
LEDGF integ inh – blocks HIV-1 LEDGF/p75-dependent DNA integration; inhibition, % at 3.7 µM; TR-FRET IN-LEDGF/p75 DNA integration, Eu/Cy5; 370,000 tested, 0.64% active;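 active = inhibition above the screen-wide mean plus 3 SD, cut at about 13% in these data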;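 also: signal is the Cy5 over europium emission ratio at 671 and 618 nm; 0% = plate median of compound wells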
UCH37 inh – blocks the human deubiquitinase UCH37; Q9Y5K5; purified proteasome/UCH37, Ub-AMC cleavage fluorescence; inhibition, % (test concentration not listed); 330,000 tested, 0.33% active; AID 588478;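 active = mean inhibition over replicate wells above about 20%, limit read from the data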;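 also: 0% = compound-free wells with enzyme and 100% = wells lacking proteasome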
Target sequence (Q9Y5K5 whole entry, looked up): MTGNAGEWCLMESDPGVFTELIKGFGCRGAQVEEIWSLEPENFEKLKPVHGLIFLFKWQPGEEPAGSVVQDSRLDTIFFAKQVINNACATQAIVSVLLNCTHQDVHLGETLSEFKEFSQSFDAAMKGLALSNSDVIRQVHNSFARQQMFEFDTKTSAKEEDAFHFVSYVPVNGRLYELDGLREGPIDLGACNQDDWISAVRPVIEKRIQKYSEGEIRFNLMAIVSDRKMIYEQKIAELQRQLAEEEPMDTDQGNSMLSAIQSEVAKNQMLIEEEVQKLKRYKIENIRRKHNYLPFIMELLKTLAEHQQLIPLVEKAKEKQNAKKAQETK
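Signal – fluorescence, ex 355 nm, em 460 nm · System – Proteasome-bound UCH37 · Input – 0.15 nM proteasome as dispensed · Timing – 30 min preincubation with enzyme, 25 min cleavage at room temperature · Read-out basis – percent inhibition of cleavage signal versus uninhibited and no-proteasome wells · Medium – Tris-HCl pH 7.4 with ATP-MgCl2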
Casp6 inh – caspase-6 (human) enzyme inhibition; P55212; purified caspase-6, Z-VEID-R110 cleavage fluorescence; 350,000 tested, 0.53% active; inhibition, % at 12.5 µM;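 active = mean inhibition across replicates at least about 35%, with every replicate also reaching that limit, limit read from the data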;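 also: 0% = median of neutral control wells and 100% = no fluorescence left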
TDP2 confirm – confirmation of human TDP2 inhibitors; shares compounds with TDP2 absorb; recombinant human TDP2, absorbance read-out; inhibition, % at 12.8 µM; 1,100 tested, 22% active; AID 743263; in the data active = inhibition above about 25%;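 also: 0% = vehicle with enzyme and 100% = no enzyme buffer only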
IN multimer act – activates HIV-1 integrase multimerization in LEDGF counter-screen | AID 1053131 | shares compounds with LEDGF integ inh | activation, % at 7.7 µM | TR-FRET HIV-1 integrase multimerization, biochemical | 2,000 tested, 17% active; in the data active = activation above about 8.9%
TRFRET interf – TR-FRET optical interference, LEDGF/p75 integration counter-screen | shares compounds with LEDGF integ inh | TR-FRET optical interference counterscreen, HIV-1 IN multimerization | inhibition, % at 7.7 µM | 2,000 tested, under 10 active | AID 1053135;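 active = inhibition above the mean over all tested compounds plus 3 SD, which no compound reached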;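 also: 0% = integrase with antibodies and DMSO and 100% = antibodies without integrase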
LEDGF integ conf – LEDGF/p75-dependent HIV-1 integration inhibition, confirmation. shares compounds with LEDGF integ inh. TR-FRET LEDGF/p75-dependent HIV-1 integration, biochemical. inhibition, % at 3.7 µM. 2,000 tested, 36% active. AID 1053136; in the data active = inhibition above about 14%
Alpha artifact – counter-screen for NSD2 inhibitors: AlphaScreen artifacts; 1,500 tested, 9.4% active; AlphaScreen artifact counterscreen, preloaded methylated H4 peptide; AC35, µM (top dose mostly 10 µM), for the others: at the top dose activity change, negative = signal loss; shares compounds with NSD2 HMT inh; call rule not given here
An asterisk follows results filed as active; i = inactive; . = not tested or not shown.

SMILES | TDP2 absorb | NSD2 HMT inh | LEDGF integ inh | UCH37 inh | Casp6 inh | IN multimer act | TRFRET interf | LEDGF integ conf | others
CCCN=C1N/C(=C\c2ccco2)C(=O)N1c1ccccc1 | 5 | . | 3 | 0 | . | . | . | .
C/C(=C\C(=O)c1cccnc1)Nc1ccc(O)cc1 | 27* | 78* | 17* | 11 | . | 2 | -8 | -2 | TDP2 confirm=-4;Alpha artifact=-4%
CCN(C[C@H]1N[C@@](CC)(C(=O)OC)[C@H]2C(=O)N(Cc3ccccc3)C(=O)[C@@H]12)C(=O)Nc1ccc(C(F)(F)F)cc1 | 2 | . | 66* | . | 0 | -2 | 10 | -5
O=C(NN=Cc1cccnc1)C12CC3CC(CC(C3)C1)C2 | . | . | . | -4 | . | . | . | .
O=c1cc(O)c2ccc(O)cc2o1 | 4 | . | -7 | -21 | 0 | . | . | .
O=C(Nc1ccc(Cl)cc1C(F)(F)F)c1ccccc1Cl | 6 | -1 | 2 | -1 | -1 | . | . | .
Nc1[nH]c(=O)[nH]c(=O)c1N=Cc1ccccc1 | . | -1 | . | . | . | . | . | .
O=S(=O)(N=C(c1ccccc1)N1CCOCC1)c1cccs1 | . | . | . | 0 | . | . | . | .
Cc1[nH][nH]c(=O)c1C(c1ccc(-c2ccc(F)cc2)o1)c1c(C)[nH][nH]c1=O | 60* | 156* | 25* | 22* | . | . | . | . | TDP2 confirm=20;Alpha artifact=0%
Cc1ccc(-n2nc3ccc(N)cc3n2)cc1 | 21 | 3 | 4 | i | . | . | . | .
C=CCNc1nc(C(=O)OCC(=O)c2ccc(C)c([N+](=O)[O-])c2)cs1 | -9 | 1 | 1 | 2 | 1 | . | . | .
COc1ccc(C2SCC(=O)N2c2ccc(F)cc2)cc1 (configuration not stated) | 3 | -2 | 2 | 3 | 0 | . | . | .
COc1ccccc1N1CCN(C(=O)C2CCN(S(=O)(=O)c3ccc(F)cc3)CC2)CC1 | -8 | 1 | 0 | 5 | . | . | . | .
C=CCn1c(N)c(C(=O)NCC2CCCO2)c2nc3ccccc3nc21 (configuration not stated) | 35* | 99* | 3 | i | . | . | . | . | TDP2 confirm=-8;Alpha artifact=12%
O=C(O)COc1ccc2c(c1)O/C(=C\c1ccco1)C2=O | 8 | 66* | 41* | -14 | 52* | 27* | -95 | 46* | Alpha artifact=-2%
CC1CC(C)CN(C(=O)c2ccc3c(c2NCCO)C(=O)c2ccccc2C3=O)C1 (configuration not stated) | 5 | 81* | -1 | 6 | . | . | . | . | Alpha artifact=8.1µM*
CNc1ccc(Br)cc(C(=O)/C=C/c2ccc(OC)cc2)c1=O | -7 | 66* | 30* | 7 | . | 3 | -16 | 27* | Alpha artifact=-11%
CC(=NNC(=O)C(=O)Nc1c(C)n(C)n(-c2ccccc2)c1=O)c1ccncc1 | . | . | . | 4 | . | . | . | .
N#Cc1c(SCC(=O)Nc2nncs2)sc2c(O)cc(=O)[nH]c12 | 21 | 111* | 20* | . | 84* | 29* | -146 | 26* | Alpha artifact=-10%
COc1ccc(C=NNC(=O)CNC(=O)/C=C/c2ccco2)cc1OC | . | . | . | 8 | . | . | . | .
Cc1ccc(S(=O)(=O)NC(C(=O)N2CCN(S(=O)(=O)c3cccc(F)c3)CC2)C(C)C)cc1 (configuration not stated) | 3 | 94* | -3 | -2 | 4 | . | . | . | Alpha artifact=4%
Cc1nnc(-c2ccc(Oc3ccc(Br)cc3)c([N+](=O)[O-])c2)o1 | -3 | 0 | 16* | 0 | 0 | 0 | 2 | -7
Cc1ccc(CN2C(=O)N/C(=C\c3cccn3-c3cccc(C(=O)O)c3)C2=O)cc1 | 1 | 59* | 5 | 9 | 60* | . | . | . | Alpha artifact=-6%
CCOc1ccc(NC(=S)N2CCC(NC(=O)C3CCCCC3)CC2)cc1 | -2 | 57* | 2 | 1 | 3 | . | . | . | Alpha artifact=3%
ON=Cc1cccn1-c1ccccc1 | -6 | 35 | -7 | 0 | -3 | . | . | .
SMILES | TDP2 absorb | NSD2 HMT inh | LEDGF integ inh | UCH37 inh | Casp6 inh | IN multimer act | TRFRET interf | LEDGF integ conf | others
O=C(CCSCc1ccccc1Cl)NC1CCCC1 | 1 | 0 | -2 | -2 | . | . | . | .
O=C(O)c1ccc(-n2cccc2/C=C2/NC(=O)N(c3ccccc3)C2=O)cc1 | -9 | 101* | 22* | 10 | 70* | 14* | -72 | 31* | Alpha artifact=-15%
CCOc1c(OC(C)=O)ccc(/C=C/c2ccc3cccc(OC(C)=O)c3n2)c1[N+](=O)[O-] | . | 2 | . | 2 | 3 | . | . | .
CN(C)C(=NOC(=O)c1ccccc1)c1nonc1N | . | . | . | 0 | . | . | . | .
O=C(OCc1cccc2ccccc12)C1CC(=O)N(c2ccccc2)C1 (configuration not stated) | 3 | 79* | -2 | 2 | -4 | . | . | . | Alpha artifact=-4%
CC(Nc1ccc(Br)cc1)C(=O)NN=Cc1ccccc1OCc1ccccc1 (configuration not stated) | . | . | . | 3 | . | . | . | .
CCOc1ccc(C2=NNC(c3cccs3)=Nc3ccc(OC)cc32)cc1OCC | 0 | 2 | -1 | 9 | . | . | . | .
NC(=O)NN=Cc1cc(Br)ccc1OC(=O)c1ccccc1 | . | . | . | 3 | . | . | . | .
O=S1(=O)N[C@H](Cc2ccccc2)COc2cccc(N3CCCCC3)c21 | 3 | . | 39* | . | -4 | -1 | 6 | 0
Cc1[nH]c(=O)[nH]c1C(=O)CCCCC(=O)O | -9 | 130* | 73* | 3 | -4 | -2 | 8 | 60* | Alpha artifact=-5%
O=C(O)c1cccc(-n2cccc2C=NO)c1 | . | . | . | 2 | . | . | . | .
COC(=O)c1ccc(C=Nn2c(C)nnc2C)cc1 | . | . | . | -1 | . | . | . | .
Oc1ccc(C=Nn2c(-c3ccco3)csc2=Nc2cccnc2)c(O)c1 | . | . | . | 3 | . | . | . | .
O=S1(=O)N=C(N(CCO)N=Cc2ccc(Cl)cc2)c2ccccc21 | . | . | . | -43 | . | . | . | .
O=C1c2cccc(NCCCNCCO)c2C(=O)c2cccc(NCCCNCCO)c21 | 16 | 88* | 16* | . | -45 | 18* | -89 | 13* | Alpha artifact=4.2µM*
CCCCn1c(SCC(=O)N2CCCC2)nc2c1c(=O)n(C)c(=O)n2C | -3 | 0 | 4 | 2 | . | . | . | .
CCN(CC)CCNC(=O)c1ccc(CS(=O)(=O)c2ccccc2C)o1 | 0 | 51* | -1 | 3 | -11 | . | . | . | Alpha artifact=-2%
CCCCN(CC)CCNC(=O)c1ccc2c(Cl)c3c(nc2c1)CCC3 | -13 | 75* | 3 | 3 | -10 | . | . | . | Alpha artifact=-4%
C=CCc1cc(/C=C/c2nc(O)c([N+](=O)[O-])c(=O)[nH]2)cc(OC)c1O | 8 | 78* | 5 | . | 39* | . | . | . | Alpha artifact=-9%
